ChEMBL document CHEMBL1148762, “Lysosome and HER3 (ErbB3) selective anticancer agent kahalalide F: semisynthetic modifications and antifungal lead-exploration studies” (J Med Chem, 2007)
≈ marks a conversion by molar mass, not a printed value. Calls of active or inactive are those of the source. The rule behind the calls is not given here.

Key:
Fusarium solani [1] = assay: Fungicidal activity against Fusarium solani at 30 uM after 72 hrs by microtiter assay; assay type: functional, organism-based
Procedure, shortened: (§1)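 After 72 h of microtiter broth exposure at 30 µM, 20 µL from each well was plated onto compound-free potato dextrose agar and incubated 3 days at 28 °C. No regrowth was scored fungicidal; regrowth was scored fungistatic.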

Fusarium oxysporum [2] = assay: Fungicidal activity against Fusarium oxysporum at 30 uM after 72 hrs by microtiter plate assay; assay type: functional, organism-based; procedure, shortened: as §1
Fusarium proliferatum [3] = assay: Fungicidal activity against Fusarium proliferatum at 30 uM after 72 hrs by microtiter plate assay; assay type: functional, organism-based; procedure, shortened: as §1
Fusarium proliferatum [4] = assay: Antifungal activity against Fusarium proliferatum at 20 ug/mL after 3 days by fluorescence assay; assay type: functional, organism-based
Procedure, shortened: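 Fusarium proliferatum conidia in potato dextrose broth in a tube with the coumarin (DEAC)-labelled probe at 20 µg/mL, held at 24 ± 1 °C. Hyphae and mycelia were viewed at 4, 8, 16, 24, 48 and 72 h by light and epifluorescence microscopy at 400× and 1000×. Conidia were first checked for autofluorescence.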

Fusarium oxysporum [5] = assay: Fungistatic activity against Fusarium oxysporum at 30 uM after 72 hrs by microtiter plate assay; assay type: functional, organism-based
Procedure, shortened: (§2)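 Conidia come from 7-day potato dextrose agar cultures, filtered and set photometrically (625 nm) to 3 × 10^5 conidia/mL. They are exposed to compound at 30 µM in 96-well microdilution broth at 24 ± 1 °C under a 12 h photoperiod. After 72 h, 20 µL per well is subcultured on drug-free potato dextrose agar at 28 °C for 3 days. No regrowth is scored fungicidal; regrowth is scored fungistatic.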

Fusarium solani [6] = assay: Antimicrobial activity against Fusarium solani at 0.3 uM after 72 hrs by microtiter assay; assay type: functional
Procedure, shortened: (§3)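 96-well microdilution broth assay with conidia (3 × 10^5 conidia/mL, harvested from 7-day PDA cultures and filtered) against F. oxysporum, F. proliferatum and F. solani at 0.3, 3 and 30 µM. Plates were held at 24 ± 1 °C under a 12 h photoperiod. Growth was read at 620 nm at 24, 48 and 72 h and reported as percent inhibition from mean absorbance with standard error.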

Fusarium proliferatum [7] = assay: Fungistatic activity against Fusarium proliferatum at 30 uM after 72 hrs by microtiter plate assay; assay type: functional, organism-based; procedure, shortened: as §2
Fusarium solani [8] = assay: Antimicrobial activity against Fusarium solani at 3 uM after 48 hrs by microtiter assay; assay type: functional; procedure, shortened: as §3
Fusarium proliferatum [9] = assay: Antimicrobial activity against Fusarium proliferatum at 0.3 uM after 48 hrs by microtiter assay; assay type: functional; procedure, shortened: as §3
Fusarium oxysporum [10] = assay: Antimicrobial activity against Fusarium oxysporum at 0.3 uM after 48 hrs by microtiter assay; assay type: functional; procedure, shortened: as §3
Fusarium oxysporum [11] = assay: Antimicrobial activity against Fusarium oxysporum at 3 uM after 72 hrs by microtiter assay; assay type: functional; procedure, shortened: as §3
Fusarium oxysporum [12] = assay: Antimicrobial activity against Fusarium oxysporum at 30 uM after 72 hrs by microtiter assay; assay type: functional; procedure, shortened: as §3
Fusarium proliferatum [13] = assay: Antimicrobial activity against Fusarium proliferatum at 30 uM after 48 hrs by microtiter assay; assay type: functional; procedure, shortened: as §3
Fusarium oxysporum [14] = assay: Antimicrobial activity against Fusarium oxysporum at 3 uM after 48 hrs by microtiter assay; assay type: functional; procedure, shortened: as §3
Fusarium solani [15] = assay: Fungistatic activity against Fusarium solani at 30 uM after 72 hrs by microtiter plate assay; assay type: functional, organism-based; procedure, shortened: as §2
Fusarium proliferatum [16] = assay: Antimicrobial activity against Fusarium proliferatum at 3 uM after 48 hrs by microtiter assay; assay type: functional; procedure, shortened: as §3
Fusarium oxysporum [17] = assay: Antimicrobial activity against Fusarium oxysporum at 0.3 uM after 72 hrs by microtiter assay; assay type: functional; procedure, shortened: as §3
Fusarium proliferatum [18] = assay: Antimicrobial activity against Fusarium proliferatum at 0.3 uM after 72 hrs by microtiter assay; assay type: functional; procedure, shortened: as §3
Fusarium solani [19] = assay: Antimicrobial activity against Fusarium solani at 30 uM after 72 hrs by microtiter assay; assay type: functional; procedure, shortened: as §3
Fusarium proliferatum [20] = assay: Antimicrobial activity against Fusarium proliferatum at 30 uM after 72 hrs by microtiter assay; assay type: functional; procedure, shortened: as §3
Fusarium solani [21] = assay: Antimicrobial activity against Fusarium solani at 30 uM after 48 hrs by microtiter assay; assay type: functional; procedure, shortened: as §3
Fusarium proliferatum [22] = assay: Antimicrobial activity against Fusarium proliferatum at 3 uM after 72 hrs by microtiter assay; assay type: functional; procedure, shortened: as §3
Fusarium solani [23] = assay: Antimicrobial activity against Fusarium solani at 0.3 uM after 48 hrs by microtiter assay; assay type: functional; procedure, shortened: as §3
Fusarium oxysporum [24] = assay: Antimicrobial activity against Fusarium oxysporum at 30 uM after 48 hrs by microtiter assay; assay type: functional; procedure, shortened: as §3
Fusarium solani [25] = assay: Antimicrobial activity against Fusarium solani at 3 uM after 72 hrs by microtiter assay; assay type: functional; procedure, shortened: as §3
Cryptococcus neoformans = assay: Antimicrobial activity against Cryptococcus neoformans ATCC 90113; assay type: functional, organism-based
Candida albicans = assay: Antimicrobial activity against Candida albicans ATCC 90028; assay type: functional, organism-based
Aspergillus fumigatus = assay: Antimicrobial activity against Aspergillus fumigatus ATCC 90906; assay type: functional, organism-based

C/C=C1\NC(=O)[C@H](Cc2ccccc2)NC(=O)[C@@H](C(C)C)NC(=O)[C@@H]([C@@H](C)CC)NC(=O)[C@H](NC(=O)[C@H](NC(=O)[C@H](CCCNC(=O)c2cc3ccc(N(CC)CC)cc3oc2=O)NC(=O)[C@H]2CCCN2C(=O)[C@@H](NC(=O)[C@H](NC(=O)[C@H](NC(=O)[C@@H](NC(=O)CCCC(C)C)C(C)C)[C@H](C)O)C(C)C)C(C)C)[C@@H](C)CC)[C@@H](C)OC(=O)[C@H](C(C)C)NC1=O
Activity (Fusarium solani [1]): inactive | Activity (Fusarium oxysporum [2]): inactive | Activity (Fusarium proliferatum [3]): inactive | Activity (Fusarium proliferatum [4]): inactive

O=C1C2CC=CCC2C(=O)N1SC(Cl)(Cl)Cl (stereo not given) [CAPTAN]
Activity (Fusarium oxysporum [5]): Active | inhibition at 0.3 µM (Fusarium solani [6]): 0% | Activity (Fusarium proliferatum [7]): Active | inhibition at 3 µM (Fusarium solani [8]): 5.1% | inhibition at 0.3 µM (Fusarium proliferatum [9]): 6% | inhibition at 0.3 µM (Fusarium oxysporum [10]): 0.2% | inhibition at 3 µM (Fusarium oxysporum [11]): 0% | inhibition at 30 µM (Fusarium oxysporum [12]): 98.1% | inhibition at 30 µM (Fusarium proliferatum [13]): 100% | inhibition at 3 µM (Fusarium oxysporum [14]): 7.6% | Activity (Fusarium solani [15]): Active | inhibition at 3 µM (Fusarium proliferatum [16]): 12% | inhibition at 0.3 µM (Fusarium oxysporum [17]): 0% | inhibition at 0.3 µM (Fusarium proliferatum [18]): 3% | inhibition at 30 µM (Fusarium solani [19]): 47.9% | inhibition at 30 µM (Fusarium proliferatum [20]): 100% | inhibition at 30 µM (Fusarium solani [21]): 90.7% | inhibition at 3 µM (Fusarium proliferatum [22]): 0% | inhibition at 0.3 µM (Fusarium solani [23]): 0% | inhibition at 30 µM (Fusarium oxysporum [24]): 99.5% | inhibition at 3 µM (Fusarium solani [25]): 0%

C[C@@H]1[C@H](O)[C@@H](C)/C=C/C=C/C=C/C=C/C=C/C=C/C=C/[C@H](O[C@@H]2O[C@H](C)[C@@H](O)[C@H](N)[C@@H]2O)C[C@@H]2O[C@](O)(C[C@@H](O)C[C@@H](O)[C@H](O)CC[C@@H](O)C[C@@H](O)CC(=O)O[C@H]1C)C[C@H](O)[C@H]2C(=O)O [AMPHOTERICIN B]
inhibition at 0.3 µM (Fusarium solani [6]): 0.1% | inhibition at 3 µM (Fusarium solani [8]): 18.1% | Activity (Fusarium solani [1]): Active | inhibition at 0.3 µM (Fusarium proliferatum [9]): 0% | inhibition at 0.3 µM (Fusarium oxysporum [10]): 0% | inhibition at 3 µM (Fusarium oxysporum [11]): 0% | inhibition at 30 µM (Fusarium oxysporum [12]): 87.1% | inhibition at 30 µM (Fusarium proliferatum [13]): 99.8% | inhibition at 3 µM (Fusarium oxysporum [14]): 12.5% | Activity (Fusarium oxysporum [2]): Active | Activity (Fusarium proliferatum [3]): Active | IC50 (Cryptococcus neoformans): 0.79 µM | MFC (Cryptococcus neoformans): 0.06 µM (≈ 0.0554 µg/mL) | MIC (Cryptococcus neoformans): 0.016 µM (≈ 0.0148 µg/mL) | IC50 (Candida albicans): 0.25 µM | MFC (Candida albicans): 1.25 µM (≈ 1.16 µg/mL) | MIC (Candida albicans): 0.625 µM (≈ 0.578 µg/mL) | inhibition at 3 µM (Fusarium proliferatum [16]): 7.9% | inhibition at 0.3 µM (Fusarium oxysporum [17]): 0% | IC50 (Aspergillus fumigatus): 1.32 µM | MFC (Aspergillus fumigatus): 2.5 µM (≈ 2.31 µg/mL) | MIC (Aspergillus fumigatus): 2.5 µM (≈ 2.31 µg/mL) | inhibition at 0.3 µM (Fusarium proliferatum [18]): 0% | inhibition at 30 µM (Fusarium solani [19]): 98.1% | inhibition at 30 µM (Fusarium proliferatum [20]): 79% | inhibition at 30 µM (Fusarium solani [21]): 100% | inhibition at 3 µM (Fusarium proliferatum [22]): 0% | inhibition at 0.3 µM (Fusarium solani [23]): 0% | inhibition at 30 µM (Fusarium oxysporum [24]): 99.7% | inhibition at 3 µM (Fusarium solani [25]): 0%
